The test system of data set [1] is 3T3-L1. In words: Cytotoxicity against mouse 3T3L1 cells. Type of data set: cell-based.
Data set [2] in a line: Cytotoxicity against mouse 3T3L1 cells at 5.2 uM. The format is cell-based. The conditions noted are these: 3T3-L1 cells, read-out: INH.
The subject of data set [3] is 3T3-L1. In words: Inhibition of fat accumulation in mouse 3T3L1 cells after 7 days. The format is functional, cell-based. To be noted: 3T3-L1, 168 h. In short, it runs like this: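 3T3-L1 cells were exposed to each sample during differentiation, while untreated controls became fully mature adipocytes. Fat accumulation was expressed relative to the controls, and IC50 was taken as the concentration giving 50% inhibition. Values are means of quadruplicate determinations.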

The structures appear in SMILES notation.

In general, IC50 refers to the concentration needed to halve the response being measured. Low values mean greater potency in that assay, high ones weaker potency in that assay. As for `C#CC[C@@H]1C(=O)N[C@H]([C@H](O)C(C)C)C(=O)N[C@H]([C@@H](C)CC)C(=O)N(C)[C@@H](C)C(=O)N(C)[C@@H](CC(C)C)C(=O)N[C@@H](CC(C)C)C(=O)N(C)[C@@H](C)C(=O)N1C`, the IC50 with 3T3-L1 [1] was above 5.2 µM; in the data set on 3T3-L1 [3], 0.019 µM. In addition, in data set [2], the cytotoxicity at 5.2 µM stood at 54%. Consider `CC[C@H](C)[C@H]1NC(=O)[C@@H]([C@@H](C)O)NC(=O)[C@@H](C)N(C)C(=O)[C@H](C)N(C)C(=O)[C@H](CC(C)C)NC(=O)[C@H](CC(C)C)N(C)C(=O)[C@H](C)N(C)C1=O`, for which half-maximal inhibition with 3T3-L1 [3] (IC50) required 3.1 µM. Still for that read-out and setting: for `CC[C@H](C)[C@H]1NC(=O)[C@@H](CO)NC(=O)[C@@H](C)N(C)C(=O)[C@H](C)N(C)C(=O)[C@H](CC(C)C)NC(=O)[C@H](CC(C)C)N(C)C(=O)[C@H](C)N(C)C1=O` the value was 12 µM.

In the case of `CC[C@H](C)[C@H]1NC(=O)[C@@H]([C@H](O)C(C)C)NC(=O)[C@@H](Cc2cn(CCOCCOCCNC(=O)CCCC[C@@H]3SC[C@@H]4NC(=O)N[C@@H]43)nn2)N(C)C(=O)[C@H](C)N(C)C(=O)[C@H](CC(C)C)NC(=O)[C@H](CC(C)C)N(C)C(=O)[C@H](C)N(C)C1=O`, the values for the IC50 in the data set with 3T3-L1 [1] and in the data set with 3T3-L1 [3] were above 86 µM and 46 µM, respectively.

Source of the values: ChEMBL document CHEMBL1139275, “Design, synthesis, and biological evaluation of biotin-labeled (-)-ternatin, a potent fat-accumulation inhibitor against 3T3-L1 adipocytes” (Bioorg Med Chem Lett, 2009).
